Reference: publication PMC7453301 (Journal of Pesticide Science, 2020)
In brackets after ≈: the same amount, converted by molar mass.

How the values were obtained:
Solubility in water = format: physicochemical
Outline: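 Water solubility measured at 20°C, reported in mg/L.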

Marssonina blotch = experiment: Field trials, apple Marssonina blotch; format: in vivo; details: PARADE 15FL; field trials Aomori Prefecture 2010 and 2013
[1] = system: SDH derived from Sclerotinia minor; experiment: SDH inhibition, DCIP method; format: biochemical; details: read-out: SDH IC50
[2] = biological target: SDH derived from Botrytis cinerea (Botrytis cinerea, UniProt A0A384J5E4+D2IH01+D2IH03); experiment: SDH inhibition, DCIP method; format: biochemical
[3] = biological target: SDH derived from Blumeria graminis (Blumeria graminis, UniProt N1J5Q8+N1JC31+N1JIS1); experiment: SDH inhibition, DCIP method; format: biochemical
[4] = biological target: SDH derived from Venturia inaequalis (Venturia inaequalis, UniProt A0A0H4U4T0+A0A370JIY7+A0A8H3Z7E8); experiment: SDH inhibition, DCIP method; format: biochemical; details: read-out: SDH IC50
[5] = system: SDH derived from Alternaria brassicae; experiment: SDH inhibition, DCIP method; format: biochemical; details: read-out: SDH IC50
[6] = biological target: SDH derived from Magnaporthe oryzae (Pyricularia oryzae, UniProt A0ABQ8NN34+G4N2P5+G4NB04); format: biochemical; details: read-out: SDH IC50
[7] = biological target: SDH derived from Puccinia recondita (Puccinia triticina, UniProt A0A0C4ES27+A0A180H0E4+A0A915VLF5); experiment: SDH inhibition, DCIP method; format: biochemical; details: read-out: SDH IC50
[8] = biological target: SDH derived from Rhizoctonia solani (Rhizoctonia solani, UniProt A0A074S2N8+A0A0B7FBK7+A0A0B7FK09); experiment: SDH inhibition, DCIP method; format: biochemical; details: read-out: SDH IC50
[9] = system: SDH derived from Pythium aphanidermatum; experiment: SDH inhibition, DCIP method; format: biochemical
[10] = biological target: SDH derived from Brassica oleracea (Cabbage) (Brassica oleracea, UniProt A0A0D3B707+A0A0D3E0G9+A0A0D3EGP9); experiment: SDH inhibition, DCIP method; format: biochemical; details: nontarget SDH
[11] = biological target: SDH derived from Solanum lycopersicum (Tomato) (Solanum lycopersicum, UniProt D2KQI9+Q952Q7+Q952R1); experiment: SDH inhibition, DCIP method; format: biochemical; details: nontarget SDH
[12] = biological target: SDH derived from Cucumis sativus (Cucumber) (Cucumis sativus, UniProt A0A0A0LBZ3+G3EIY8+G3EJ03); experiment: SDH inhibition, DCIP method; format: biochemical; details: nontarget SDH
[13] = biological target: SDH derived from Mus musculus (Mouse) (Mus musculus, UniProt Q9CQA3+Q9CXV1+Q9CZB0); experiment: SDH inhibition, DCIP method; format: biochemical
Gray mold (Cucumber) = details: cited from earlier work
Brown rust (Wheat) = details: cited from earlier work
Powdery mildew (Barley) = details: cited from earlier work
Sclerotinia sclerotiorum = details: cited from earlier work

Sequence of SDH derived from Mus musculus (Mouse) (Q9CQA3 31-282): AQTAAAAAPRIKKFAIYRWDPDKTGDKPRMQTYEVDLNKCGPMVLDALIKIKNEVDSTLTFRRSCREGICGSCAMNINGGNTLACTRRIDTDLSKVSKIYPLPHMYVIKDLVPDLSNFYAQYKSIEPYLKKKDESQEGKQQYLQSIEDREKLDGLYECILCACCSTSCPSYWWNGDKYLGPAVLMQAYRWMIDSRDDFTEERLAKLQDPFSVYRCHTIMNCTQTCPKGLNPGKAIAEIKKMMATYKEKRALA
Sequence of SDH derived from Mus musculus (Mouse) (Q9CZB0 30-169): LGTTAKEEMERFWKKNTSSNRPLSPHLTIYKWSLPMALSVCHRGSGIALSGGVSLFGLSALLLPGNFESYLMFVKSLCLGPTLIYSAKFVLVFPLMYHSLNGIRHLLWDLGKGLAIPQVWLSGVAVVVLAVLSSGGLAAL
Sequence of SDH derived from Mus musculus (Mouse) (Q9CXV1 57-159): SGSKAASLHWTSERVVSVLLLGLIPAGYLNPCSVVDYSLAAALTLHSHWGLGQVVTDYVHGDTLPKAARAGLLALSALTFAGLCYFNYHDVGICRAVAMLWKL
Sequence of SDH derived from Mus musculus (Mouse) (Q8K2B3 43-664 partner): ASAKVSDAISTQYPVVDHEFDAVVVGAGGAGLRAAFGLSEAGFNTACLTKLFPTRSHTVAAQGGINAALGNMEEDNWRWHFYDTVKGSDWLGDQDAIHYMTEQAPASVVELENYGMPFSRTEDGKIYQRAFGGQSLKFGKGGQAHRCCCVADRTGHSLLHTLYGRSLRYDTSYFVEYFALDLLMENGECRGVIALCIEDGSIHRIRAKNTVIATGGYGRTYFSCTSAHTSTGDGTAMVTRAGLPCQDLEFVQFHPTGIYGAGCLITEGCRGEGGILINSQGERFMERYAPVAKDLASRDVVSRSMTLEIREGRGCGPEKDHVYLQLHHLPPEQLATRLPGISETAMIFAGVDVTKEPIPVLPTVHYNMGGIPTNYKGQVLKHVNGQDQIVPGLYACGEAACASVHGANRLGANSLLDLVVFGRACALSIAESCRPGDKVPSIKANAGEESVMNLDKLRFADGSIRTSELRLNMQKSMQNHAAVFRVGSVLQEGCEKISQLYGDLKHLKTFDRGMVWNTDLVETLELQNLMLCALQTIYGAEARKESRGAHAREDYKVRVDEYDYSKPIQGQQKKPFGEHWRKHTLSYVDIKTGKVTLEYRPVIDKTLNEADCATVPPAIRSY
Sequence of SDH derived from Puccinia recondita (A0A180H0E4 31-288): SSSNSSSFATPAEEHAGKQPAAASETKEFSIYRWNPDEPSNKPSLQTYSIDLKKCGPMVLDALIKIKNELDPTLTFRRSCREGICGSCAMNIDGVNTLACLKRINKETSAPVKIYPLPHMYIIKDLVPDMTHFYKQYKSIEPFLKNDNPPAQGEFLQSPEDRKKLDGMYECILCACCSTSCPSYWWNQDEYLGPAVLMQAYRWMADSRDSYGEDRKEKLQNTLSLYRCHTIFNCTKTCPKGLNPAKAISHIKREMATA
Sequence of SDH derived from Puccinia recondita (A0A915VLF5 45-189): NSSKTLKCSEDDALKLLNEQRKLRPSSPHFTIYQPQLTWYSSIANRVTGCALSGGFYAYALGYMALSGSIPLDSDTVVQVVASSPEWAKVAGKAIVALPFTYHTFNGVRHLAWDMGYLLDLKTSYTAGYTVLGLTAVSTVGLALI
Sequence of SDH derived from Puccinia recondita (A0A0C4ES27 40-183): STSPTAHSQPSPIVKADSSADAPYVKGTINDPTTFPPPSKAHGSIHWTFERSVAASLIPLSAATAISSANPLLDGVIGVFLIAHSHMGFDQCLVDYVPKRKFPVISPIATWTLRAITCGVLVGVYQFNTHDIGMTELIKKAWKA
Sequence of SDH derived from Puccinia recondita (A0ABY7CNW8 35-649 partner): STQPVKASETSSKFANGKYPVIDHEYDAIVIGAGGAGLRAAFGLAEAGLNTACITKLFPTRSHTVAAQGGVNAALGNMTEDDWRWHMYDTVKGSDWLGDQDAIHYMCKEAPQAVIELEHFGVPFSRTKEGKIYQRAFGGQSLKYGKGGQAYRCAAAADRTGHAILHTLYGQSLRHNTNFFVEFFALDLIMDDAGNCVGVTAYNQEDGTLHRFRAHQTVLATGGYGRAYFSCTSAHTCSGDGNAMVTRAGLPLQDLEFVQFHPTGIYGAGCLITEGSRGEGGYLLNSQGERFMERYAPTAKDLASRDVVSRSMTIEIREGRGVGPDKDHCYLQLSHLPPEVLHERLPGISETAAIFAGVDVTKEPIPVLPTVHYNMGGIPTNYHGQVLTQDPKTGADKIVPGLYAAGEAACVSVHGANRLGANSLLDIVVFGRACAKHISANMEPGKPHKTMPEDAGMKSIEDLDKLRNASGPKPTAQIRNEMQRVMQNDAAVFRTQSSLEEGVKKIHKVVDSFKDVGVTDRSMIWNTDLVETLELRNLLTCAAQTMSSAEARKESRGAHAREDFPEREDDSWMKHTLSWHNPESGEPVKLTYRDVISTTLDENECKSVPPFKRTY
Sequence of SDH derived from Solanum lycopersicum (Tomato) (D2KQI9 29-274): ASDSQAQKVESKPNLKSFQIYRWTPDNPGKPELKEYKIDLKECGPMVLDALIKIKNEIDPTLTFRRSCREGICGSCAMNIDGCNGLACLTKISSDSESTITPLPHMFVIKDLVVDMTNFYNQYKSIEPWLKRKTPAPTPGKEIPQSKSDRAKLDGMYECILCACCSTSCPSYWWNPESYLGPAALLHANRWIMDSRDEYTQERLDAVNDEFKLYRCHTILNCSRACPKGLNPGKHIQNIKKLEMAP
Sequence of SDH derived from Solanum lycopersicum (Tomato) (Q952R1 1-108): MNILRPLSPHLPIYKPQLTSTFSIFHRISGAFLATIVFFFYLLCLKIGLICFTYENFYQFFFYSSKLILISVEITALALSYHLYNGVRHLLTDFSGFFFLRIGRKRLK
Sequence of SDH derived from Solanum lycopersicum (Tomato) (Q952Q7 1-100): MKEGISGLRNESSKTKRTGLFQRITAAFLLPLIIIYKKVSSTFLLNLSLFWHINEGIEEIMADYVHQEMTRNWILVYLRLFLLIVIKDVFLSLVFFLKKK
Sequence of SDH derived from Solanum lycopersicum (Tomato) (A0A3Q7F7G5 28-629 partner): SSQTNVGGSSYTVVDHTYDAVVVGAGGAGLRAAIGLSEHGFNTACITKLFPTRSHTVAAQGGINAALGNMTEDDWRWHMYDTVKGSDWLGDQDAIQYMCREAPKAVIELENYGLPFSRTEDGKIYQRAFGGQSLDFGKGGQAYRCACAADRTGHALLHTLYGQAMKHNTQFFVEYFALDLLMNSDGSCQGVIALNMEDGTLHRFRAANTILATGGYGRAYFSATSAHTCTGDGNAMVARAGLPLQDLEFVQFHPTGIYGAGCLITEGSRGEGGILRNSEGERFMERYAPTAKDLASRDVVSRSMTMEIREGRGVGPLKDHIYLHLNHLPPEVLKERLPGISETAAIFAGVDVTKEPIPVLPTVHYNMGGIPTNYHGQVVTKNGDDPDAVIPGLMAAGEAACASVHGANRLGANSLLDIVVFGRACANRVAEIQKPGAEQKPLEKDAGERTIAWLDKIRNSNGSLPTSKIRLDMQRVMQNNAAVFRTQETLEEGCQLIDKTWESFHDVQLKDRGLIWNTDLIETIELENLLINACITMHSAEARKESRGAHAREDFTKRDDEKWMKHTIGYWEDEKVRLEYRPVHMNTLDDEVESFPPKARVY
Sequence of SDH derived from Cucumis sativus (Cucumber) (A0A0A0LBZ3 28-277): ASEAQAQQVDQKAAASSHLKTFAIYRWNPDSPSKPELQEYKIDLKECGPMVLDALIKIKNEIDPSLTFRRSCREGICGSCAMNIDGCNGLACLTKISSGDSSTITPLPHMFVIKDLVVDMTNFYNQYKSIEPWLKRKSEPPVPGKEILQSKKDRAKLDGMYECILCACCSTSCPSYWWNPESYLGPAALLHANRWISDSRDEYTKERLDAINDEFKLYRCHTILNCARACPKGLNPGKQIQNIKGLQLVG
Sequence of SDH derived from Cucumis sativus (Cucumber) (G3EIY8 1-105): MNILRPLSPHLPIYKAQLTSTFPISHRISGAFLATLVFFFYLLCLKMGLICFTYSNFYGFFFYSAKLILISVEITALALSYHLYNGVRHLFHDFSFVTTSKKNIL
Sequence of SDH derived from Cucumis sativus (Cucumber) (G3EJ03 1-144): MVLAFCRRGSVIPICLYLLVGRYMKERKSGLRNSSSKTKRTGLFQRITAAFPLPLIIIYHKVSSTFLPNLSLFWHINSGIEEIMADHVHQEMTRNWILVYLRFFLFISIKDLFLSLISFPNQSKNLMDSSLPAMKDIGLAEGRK
Sequence of SDH derived from Cucumis sativus (Cucumber) (A0A0A0KUM6 34-635 partner): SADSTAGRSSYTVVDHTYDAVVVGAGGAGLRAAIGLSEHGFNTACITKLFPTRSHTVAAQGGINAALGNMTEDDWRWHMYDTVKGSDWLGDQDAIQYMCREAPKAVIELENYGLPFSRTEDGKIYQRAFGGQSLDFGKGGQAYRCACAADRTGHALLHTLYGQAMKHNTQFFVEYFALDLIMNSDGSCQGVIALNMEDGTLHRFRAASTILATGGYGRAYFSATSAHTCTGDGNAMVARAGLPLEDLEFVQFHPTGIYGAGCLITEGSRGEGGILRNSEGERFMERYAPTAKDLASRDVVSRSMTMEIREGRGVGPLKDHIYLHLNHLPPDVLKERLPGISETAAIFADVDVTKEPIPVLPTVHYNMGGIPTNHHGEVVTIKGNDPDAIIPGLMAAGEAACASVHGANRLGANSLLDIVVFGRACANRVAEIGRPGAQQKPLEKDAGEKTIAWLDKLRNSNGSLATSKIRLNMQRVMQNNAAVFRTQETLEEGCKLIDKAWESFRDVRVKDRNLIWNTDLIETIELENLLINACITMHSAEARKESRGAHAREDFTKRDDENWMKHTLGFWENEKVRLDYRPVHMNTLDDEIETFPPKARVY

## O=C(Nc1ccccc1-c1ccc(F)c(F)c1)c1nccnc1C(F)(F)F [Compound 9, N-(3′,4′-difluorobiphenyl-2-yl)-3-(trifluoromethyl)pyrazine-2-carboxamide]
Solubility in water
  solubility: 2.32 µg/mL (≈ 6.12 µM)
Marssonina blotch
  residual activity against Marssonina blotch of apple: excellent residual activity
[1]
  IC50: 0.7 nM
[2]
  IC50: 4.1 nM
[3]
  IC50: 5.8 nM
[4]
  IC50: 18.9 nM
[5]
  IC50: 2.1 nM
[6]
  IC50: 2500 nM
[7]
  IC50: 14.4 nM
[8]
  IC50: 5.9 nM
[9]; oomycete Pythium aphanidermatum
  SDH inhibitory activity: no inhibitory activity
[9]; read-out: SDH IC50, Pythium aphanidermatum
  IC50: > 8000 nM
[10]
  SDH inhibitory activity: did not show any inhibitory activity
[11]
  SDH inhibitory activity: did not show any inhibitory activity
[12]
  SDH inhibitory activity: did not show any inhibitory activity
[13]
  IC50: > 32000 nM
[13]; nontarget SDH, mice
  SDH inhibitory activity: did not show any inhibitory activity
Gray mold (Cucumber)
  Fungicidal activity EC80, Gray mold (Cucumber): 2–10 mg a.i./L
Brown rust (Wheat)
  Fungicidal activity EC80, Brown rust (Wheat): 0.5–2 mg a.i./L
Powdery mildew (Barley)
  Fungicidal activity EC80, Powdery mildew (Barley): 0.5–2 mg a.i./L
Sclerotinia sclerotiorum
  inhibition activity against apothecium formation: exhibits inhibition activity
